Bioassay records from PubChem BioAssay.
Most compounds without a hit are left out; they make up all but 1.9% or so of the library.
ADAM17 inh = inhibitors of human ADAM17 | recombinant ADAM17, EDANS/DABCYL FRET peptide cleavage | 370,000 compounds, 0.83% hits | AID 720648 | inhibition, % at 6.95 µM | P78536;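 active = inhibition above the mean of compounds lying between control limits plus 3 SD, set per campaign, cut at about 8.5% in these data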;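 also: 0% = DMSO-only wells as the low control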
ADAM10 inh = ADAM10 inhibition, QFRET primary screen. O14672. recombinant ADAM10, EDANS/DABCYL FRET peptide cleavage, 3 h. inhibition, % at 7 µM. 370,000 compounds, 0.62% hits;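 active = inhibition above a per-campaign cutoff equal to the mean of compounds falling between control-based bounds plus 3 SD, cut at about 20% in these data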;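 also: 0% = DMSO wells while the 100% control is not disclosed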
SENP1 inh = SENP1 (human) catalytic domain inhibition; Q9P0U3; recombinant SENP1 catalytic domain, CyPet-SUMO1-YPet FRET cleavage; inhibition, % at 10 µM; 360,000 compounds, 0.21% hits; AID 624204;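 active = inhibition at least 30% at 10 µM, raw YFP signal under a set limit, fluorescence ratio 0.5 to 1.5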;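 also: 0% = enzyme with DMSO and 100% = no enzyme wells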
Target sequence (Q9P0U3 419-644 limits assumed): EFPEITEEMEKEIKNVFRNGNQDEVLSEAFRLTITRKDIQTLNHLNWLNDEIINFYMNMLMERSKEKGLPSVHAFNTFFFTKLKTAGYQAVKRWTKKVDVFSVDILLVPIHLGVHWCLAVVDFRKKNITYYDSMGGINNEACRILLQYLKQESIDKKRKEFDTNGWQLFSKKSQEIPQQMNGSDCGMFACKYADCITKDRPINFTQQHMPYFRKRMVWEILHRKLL
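material = recombinant human SENP1 catalytic domain, His6-tagged | quantity = 20 pM enzyme | reagent = 25 nM SUMO1 FRET substrate | compound dosing = 10 µM single point, 0.5% DMSO | timing = 50 min enzyme reaction, room temperature, light-protected | detection = FRET, CFP and YFP emission | control set = no-enzyme low, enzyme-DMSO high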
FAS TE block = inhibitors of human fatty acid synthase thioesterase domain. P49327. recombinant FAS-TE, OMFH fluorogenic substrate, fluorescence endpoint. inhibition, % at 15 µM. 360,000 compounds, 0.67% hits;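 active = compounds whose normalised, plate-corrected inhibition of enzyme fluorescence in the single-dose primary screen is 50% or more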;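 also: 0% = DMSO with enzyme and 100% = substrate without enzyme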
ADAM10 ctr = counter-screen for ADAM17 exosite inhibitors: inhibitors of human ADAM10. inhibition, % at 6.95 µM. 2,900 compounds, 47% hits. shares compounds with ADAM17 inh. recombinant ADAM10, EDANS/DABCYL FRET peptide cleavage, 3 h;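 active = mean inhibition over the triplicate runs exceeds the activity threshold set in the earlier primary screen, cut at about 20% in these data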;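 also: 0% = DMSO wells and 100% = marimastat wells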
ADAM17 confirm = confirmation of inhibitors of human ADAM17; inhibition, % at 6.95 µM; shares compounds with ADAM17 inh; 2,900 compounds, 65% hits; recombinant ADAM17, EDANS/DABCYL QFRET peptide cleavage;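 active = mean inhibition across replicates above the hit cutoff set in the primary screen, cut at about 8.5% in these data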;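 also: 0% = DMSO wells and 100% = marimastat wells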
An asterisk follows results filed as active; · = no result shown.

SMILES	ADAM17 inh	ADAM10 inh	SENP1 inh	FAS TE block	ADAM10 ctr	ADAM17 confirm
C=CC[C@@H](CC(=O)N(CCO)Cc1ccccc1)C(=O)N[C@H](COC(=O)[C@H](CC=C)CC(=O)OC(C)(C)C)Cc1c[nH]c2ccccc12	9.9*	17	1	18	48*	23*
Cc1ccc(NC(CNS(=O)(=O)c2ccc(Cl)cc2)c2ccccc2)cc1 (configuration not stated)	13*	15	2	40	31*	15*
CC(C)(C)OC(=O)C[C@H]1C/C=C\C[C@H](CC(=O)N[C@H](CO)Cc2ccccc2)C(=O)N[C@@H](Cc2ccccc2)COC1=O	12*	9	-2	0	4	4
Cc1cccc(C)c1N=Nc1c(C)cc(O)cc1C	9.9*	19	2	42	45*	20*
CC(C)(C)S(=O)N1Cc2cc(C(=O)NCC(F)(F)F)nc(-c3cccc(-c4cccc(F)c4)c3)c2[C@H]1CCO (some centres not stated)	10*	17	1	15	20*	11*
Cn1cccc1C(=O)N1CCN(S(=O)(=O)c2ccc(Cl)s2)CC1	0	-3	·	·	·	·
COC(=O)C1CN(Cc2ccc(F)cc2)CCS(=O)(=O)N1Cc1cn(Cc2ccccc2)nn1 (configuration not stated)	-1	1	·	·	·	·
O=c1oc(-c2cccnc2)nc2ccccc12	-3	5	3	2	·	·
CSc1ccccc1NC(=O)CN(c1cc(C)cc(C)c1)S(C)(=O)=O	-2	0	1	-2	·	·
CN(CCOC(=O)c1cccs1)C1CN(Cc2cn(Cc3ccccc3Cl)nn2)S(=O)(=O)C1 (configuration not stated)	-9	-4	·	·	·	·
CC(C)c1c(C(=O)N/N=C/c2ccc(C(F)(F)F)cc2)nnn1-c1nonc1N	9.8*	18	-14	16	22*	14*
COC(=O)C1CCN(c2ccc([N+](=O)[O-])cc2)CC1	10*	4	0	4	5	8
COc1ccc(F)cc1S(=O)(=O)Nc1ccc(C)cc1	11*	7	-19	-2	13	7
Cc1ccc(C)c(NC(=O)c2cccc(Oc3ccc([N+](=O)[O-])cc3Cl)c2)c1	9.0*	19	0	36	29*	16*
CCn1c(CC(=O)Nc2cccc(OC)c2)nnc1SCC(=O)N1CCN(c2ccccc2)CC1	12*	4	1	-4	30*	18*
Cc1ccc(C(=O)O)cc1NC(=S)NC(=O)c1ccc(-c2ccc(Cl)cc2)o1	-6	-2	2	29	·	·
C=CCN1C(=O)[C@@H](CC(=O)NCc2cccs2)[C@]2(C(=O)OCC)CCCCC/C=C/12	-1	-2	·	·	·	·
CC(C)=CCc1cc([C@@H]2COc3c(ccc4c3C=CC(C)(C)O4)C2)c(O)cc1O	13*	13	-4	43	13	8
COc1ccccc1NS(=O)(=O)c1cc(NC(=O)c2ccc(=O)[nH]c2)ccc1N1CCOCC1	1	-1	0	-3	·	·
Cn1cccc1/C=C1\SC(=S)N(NC(=O)c2ccccc2)C1=O	5	7	-81	-7	·	·
OCC1(Cc2cccc(Cl)c2)CCCN(Cc2sc(N3CCCC3)nc2Cl)C1 (configuration not stated)	10*	13	0	11	17	9.7*
O=C(CCCOC(=O)c1ccc(O)cc1O)c1ccc(Br)cc1	11*	8	0	18	13	10*
CCn1c(SCc2ccc(C(C)(C)C)cc2)nnc1-c1ccc(C(C)(C)C)cc1	-5	-6	·	·	·	·
CC(=O)N1CCc2c1cccc2S(=O)(=O)NC(CC(C)C)C(=O)Nc1ccc(Cl)c(Cl)c1 (configuration not stated)	2	5	·	·	·	·
Cc1ccc(Cn2c(=N)c(S(=O)(=O)c3ccc(Br)cc3)cc3c(=O)n4ccccc4nc32)cc1	·	·	-33	8	·	·
SMILES	ADAM17 inh	ADAM10 inh	SENP1 inh	FAS TE block	ADAM10 ctr	ADAM17 confirm
Cc1ccc(S(=O)(=O)N2CC3(O)CN(C(=O)OC(C)C)N(C(=O)OC(C)C)CC3(OC(=O)Nc3cccs3)C2)cc1 (configuration not stated)	9.4*	19	-1	10	31*	13*
CCCCN1C[C@H](c2ccc(OC)cc2)[C@@H](CC(=O)Nc2ccc(Br)cc2)C1=O	14*	10	3	12	4	4
O=C(c1ccc(C#Cc2ccccc2)cc1)N1CCC(O)CC1	-1	-1	·	·	·	·
Cc1cc(N2CCCC2=O)cc(C)c1S(=O)(=O)NCCOc1ccc(C(C)(C)C)cc1	11*	16	0	7	8	6
CN(C)c1nc(-c2ccccn2)nnc1-c1ccccc1	2	4	-1	-9	·	·
CC1Sc2ccc(S(=O)(=O)N3CCC(C(=O)NCC(C)c4ccccc4)CC3)cc2NC1=O (configuration not stated)	16*	10	-1	4	-6	1
COc1ccccc1-n1c(=O)c(C#N)c(-c2ccc([N+](=O)[O-])cc2)c2cc(C(=O)c3cc(F)ccc3O)cnc21	0	4	0	0	·	·
Cc1c(C(=O)N2CCN(S(=O)(=O)c3ccccc3)CC2)oc2ccc(Br)cc12	10*	12	1	23	24*	14*
c1ccc(-c2cccc(CNc3nc(-c4ccccn4)nnc3-c3ccccc3)c2)cc1	9.0*	14	·	·	9	6
Cc1ccc(C(C)C)cc1-n1nnc(-c2cccc(Cc3ccc4ccccc4c3)c2)c1C(C)O (configuration not stated)	18*	16	1	18	31*	18*
Cc1cc(Cl)ccc1OCC(=O)OCC(=O)Nc1ccc(F)c([N+](=O)[O-])c1	9.0*	17	7	12	43*	18*
O=C(Nc1ccccc1Oc1ccccc1)c1cccc([N+](=O)[O-])c1	5	10	1	33	·	·
COc1ccc(-c2cn[nH]c2N)cc1	8.8*	4	1	-5	6	1
Cc1onc(-c2ccccc2)c1C(=O)Nc1ccc(Cl)c(S(=O)(=O)N2CCOCC2)c1	11*	-4	-2	4	10	6
CCOC(=O)c1c(NC(=O)Cn2nc(C(F)F)cc2C(F)F)sc(C)c1C	9.1*	18	1	26	18	12*
CCc1c(-c2cccc(OC)c2)ncn1Cc1cccc(-c2ccccc2)c1	4	8	3	·	·	·
O=C(c1cc(F)c(F)c(F)c1F)N1CCN(C(=O)C2CCCO2)CC1 (configuration not stated)	8.7*	-4	1	-2	-8	0
C[C@H](CO)N1C[C@H](C)[C@@H](CN(C)S(=O)(=O)c2ccc(F)cc2)Oc2ccc(NC(=O)Nc3ccccc3)cc2C1=O	6	11	1	5	·	·
C=C(C)CN1CCN(S(=O)(=O)c2ccc(C)c(N(C)S(=O)(=O)c3ccc(C)cc3)c2C)CC1	10*	6	2	31	14	11*
O=C(CN1C(=O)NC2(CCCCCCC2)C1=O)Nc1cccc(Br)c1	9.4*	9	1	13	20*	12*
